These results are taken from ChEMBL document CHEMBL4145497, “Discovery of 2-aminothiazolyl berberine derivatives as effectively antibacterial agents toward clinically drug-resistant Gram-negative Acinetobacter baumanii” (Eur J Med Chem, 2018).

In brackets after ≈: the same amount, converted by molar mass.

For one data set, the system named is Bacillus subtilis. Kind of data set: Antibacterial activity against Bacillus subtilis ATCC 21216 after 18 to 24 hrs by CLSI two fold serial dilution method. Format: functional.
The subject of data set [1] is Escherichia coli. Put plainly: Antibacterial activity against Escherichia coli DH52 after 18 to 24 hrs by CLSI two fold serial dilution method. It counts as functional.
A further data set concerns Pichia norvegensis. Put plainly: Antifungal activity against Candida mycoderma ATCC 96918 by CLSI two fold serial dilution method. Format: functional.
For another data set, the system named is Saccharomyces cerevisiae. Kind of data set: Antifungal activity against Saccharomyces cerevisiae ATCC 9763 by CLSI two fold serial dilution method. Format: functional.
The test system of a further data set is Candida parapsilosis. Kind of data set: Antifungal activity against Candida parapsilosis ATCC 22019 by CLSI two fold serial dilution method. It counts as functional. The conditions noted are these: Lodderomyces parapsilosis.
In the next data set the test system is Cyberlindnera jadinii. Put plainly: Antifungal activity against Candida utilis ATCC 9950 by CLSI two fold serial dilution method. Conditions: Williopsis jadinii. Format: functional.
Data set [2] concerns Pseudomonas aeruginosa. Kind of data set: Antibacterial activity against Pseudomonas aeruginosa ATCC 27853 after 18 to 24 hrs by CLSI two fold serial dilution method. Format: functional.
Data set [3] concerns Candida albicans. Put plainly: Antifungal activity against Candida albicans ATCC 76615 by CLSI two fold serial dilution method. It counts as functional.
A short description of data set [4]: Aqueous solubility of the compound in phosphate buffer at pH 7.4 after 3 hrs by UV detection assay. It counts as physicochemical. In short, it runs like this: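 Water solubility measured at physiological pH, with berberine as the control.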
Data set [5] has as its system Staphylococcus aureus. Put plainly: Antibacterial activity against Staphylococcus aureus ATCC 25923 after 18 to 24 hrs by CLSI two fold serial dilution method. Format: functional.
The next data set has as its system Aspergillus flavus. Kind of data set: Antifungal activity against Aspergillus flavus ATCC 204304 by CLSI two fold serial dilution method. Format: functional.
The next data set concerns Micrococcus luteus. Kind of data set: Antibacterial activity against Micrococcus luteus ATCC 4698 after 18 to 24 hrs by CLSI two fold serial dilution method. It counts as functional.
The next data set has as its system Acinetobacter baumannii. Put plainly: Antibacterial activity against drug-resistant Acinetobacter baumannii after 18 to 24 hrs by CLSI two fold serial dilution method. Format: functional.
A further data set deals with Enterococcus faecalis. Kind of data set: Antibacterial activity against drug-resistant Enterococcus faecalis after 18 to 24 hrs by CLSI two fold serial dilution method. Format: functional.
The subject of the next data set is Candida tropicalis. Put plainly: Antifungal activity against drug-resistant Candida tropicalis by CLSI two fold serial dilution method. It counts as functional.
Another data set relates to Klebsiella pneumoniae. Kind of data set: Antibacterial activity against drug-resistant Klebsiella pneumoniae after 18 to 24 hrs by CLSI two fold serial dilution method. Format: functional.
Data set [6] has as its system Escherichia coli. Kind of data set: Antibacterial activity against drug-resistant Escherichia coli after 18 to 24 hrs by CLSI two fold serial dilution method. It counts as functional.
For data set [7], the system named is Candida albicans. Put plainly: Antifungal activity against drug-resistant Candida albicans by CLSI two fold serial dilution method. Format: functional.
For data set [8], the system named is Pseudomonas aeruginosa. Put plainly: Antibacterial activity against drug-resistant Pseudomonas aeruginosa after 18 to 24 hrs by CLSI two fold serial dilution method. Format: functional.
The subject of another data set is Aspergillus fumigatus. Kind of data set: Antifungal activity against drug-resistant Aspergillus fumigatus by CLSI two fold serial dilution method. Format: functional.
Data set [9] has as its system Staphylococcus aureus. Kind of data set: Antibacterial activity against methicillin-resistant Staphylococcus aureus N315 after 18 to 24 hrs by CLSI two fold serial dilution method. Format: functional.

`COc1cc(/C=N/Nc2nccs2)c2c(c1OCC#N)CN1CCc3cc4c(cc3C1C2)OCO4` (centres undefined): the MIC (as a rule, the lowest concentration that inhibits growth of the organism) with Bacillus subtilis is 260 µM (≈ 127 µg/mL); against Escherichia coli [1] it was 260 µM (≈ 127 µg/mL); against Pichia norvegensis it was 130 µM (≈ 63.6 µg/mL); in the data set on Saccharomyces cerevisiae, 1050 µM (≈ 514 µg/mL); in the data set with Candida parapsilosis, 20 µM (≈ 9.79 µg/mL); in the data set with Cyberlindnera jadinii, 520 µM (≈ 255 µg/mL). In addition, the MIC in the data set with Pseudomonas aeruginosa [2] is 260 µM (≈ 127 µg/mL); with Candida albicans [3] it was 70 µM (≈ 34.3 µg/mL); in the data set on Staphylococcus aureus [5] it was 130 µM (≈ 63.6 µg/mL); in the data set on Aspergillus flavus, 1050 µM (≈ 514 µg/mL); in the data set with Micrococcus luteus, 260 µM (≈ 127 µg/mL). The solubility (usually the dissolved amount per volume that the medium holds) at 3 h in data set [4] was in the range of 7020 to 10200 µg/mL (≈ 14.3 to 20.8 mM).
As for `C=CCOc1c(OC)cc(/C=N/Nc2nccs2)c2c1CN1CCc3cc4c(cc3C1C2)OCO4` (centres undefined), the MIC in the data set with Bacillus subtilis worked out at 520 µM (≈ 255 µg/mL); against Escherichia coli [1], 130 µM (≈ 63.8 µg/mL); with Pichia norvegensis it was 520 µM (≈ 255 µg/mL); in the data set with Saccharomyces cerevisiae, 1040 µM (≈ 510 µg/mL); against Candida parapsilosis, 70 µM (≈ 34.3 µg/mL); against Cyberlindnera jadinii, 130 µM (≈ 63.8 µg/mL). In addition, the MIC in the data set with Pseudomonas aeruginosa [2] is 260 µM (≈ 128 µg/mL); in the data set on Candida albicans [3], 130 µM (≈ 63.8 µg/mL); in the data set with Staphylococcus aureus [5], 30 µM (≈ 14.7 µg/mL); against Aspergillus flavus, 260 µM (≈ 128 µg/mL); against Micrococcus luteus, 130 µM (≈ 63.8 µg/mL). In addition, the solubility at 3 h in data set [4] is 7020 to 10200 µg/mL (≈ 14.3 to 20.8 mM).
`COc1cc(/C=N/Nc2nccs2)c2c(c1OCc1ccc(Cl)cc1)CN1CCc3cc4c(cc3C1C2)OCO4` (centres undefined): the MIC against Bacillus subtilis was determined as 450 µM (≈ 259 µg/mL); in the data set with Escherichia coli [1], 110 µM (≈ 63.3 µg/mL); with Pichia norvegensis, 450 µM (≈ 259 µg/mL); against Saccharomyces cerevisiae, 890 µM (≈ 512 µg/mL); against Candida parapsilosis, 60 µM (≈ 34.5 µg/mL); in the data set on Cyberlindnera jadinii, 220 µM (≈ 127 µg/mL). Also, the MIC with Pseudomonas aeruginosa [2] turned out to be 220 µM (≈ 127 µg/mL); against Candida albicans [3], 450 µM (≈ 259 µg/mL); in the data set on Staphylococcus aureus [5], 450 µM (≈ 259 µg/mL); in the data set on Aspergillus flavus, 890 µM (≈ 512 µg/mL); against Micrococcus luteus, 220 µM (≈ 127 µg/mL). This molecule also showed a solubility at 3 h in data set [4] of 374 to 3190 µg/mL (≈ 0.65 to 5.55 mM).
Turning to `COc1cc(/C=N/Nc2nccs2)c2c(c1OCc1ccccc1)CN1CCc3cc4c(cc3C1C2)OCO4` (centres undefined), the MIC against Bacillus subtilis was determined as 470 µM (≈ 254 µg/mL); with Escherichia coli [1], 950 µM (≈ 514 µg/mL); in the data set on Pichia norvegensis, 60 µM (≈ 32.4 µg/mL); against Saccharomyces cerevisiae, 950 µM (≈ 514 µg/mL); against Candida parapsilosis it was 60 µM (≈ 32.4 µg/mL); in the data set on Cyberlindnera jadinii, 470 µM (≈ 254 µg/mL). In addition, the MIC in the data set on Pseudomonas aeruginosa [2] was determined as 240 µM (≈ 130 µg/mL); in the data set with Candida albicans [3], 470 µM (≈ 254 µg/mL); with Staphylococcus aureus [5] it was 240 µM (≈ 130 µg/mL); against Aspergillus flavus, 950 µM (≈ 514 µg/mL); in the data set with Micrococcus luteus, 240 µM (≈ 130 µg/mL). Further, in data set [4], the solubility at 3 h was in the range of 374 to 3190 µg/mL (≈ 0.692 to 5.9 mM).
Consider `CCOc1c(OC)cc(/C=N/Nc2nccs2)c2c1CN1CCc3cc4c(cc3C1C2)OCO4` (centres undefined), for which the MIC against Bacillus subtilis was 530 µM (≈ 254 µg/mL); in the data set on Escherichia coli [1], 70 µM (≈ 33.5 µg/mL); against Pichia norvegensis, 540 µM (≈ 258 µg/mL); in the data set with Saccharomyces cerevisiae, 1070 µM (≈ 512 µg/mL); in the data set on Candida parapsilosis, 30 µM (≈ 14.4 µg/mL); in the data set on Cyberlindnera jadinii, 540 µM (≈ 258 µg/mL). Besides, the minimal inhibitory concentration (MIC) is 70 µM (≈ 33.5 µg/mL) with Pseudomonas aeruginosa [2]; 70 µM (≈ 33.5 µg/mL) against Candida albicans [3]; 70 µM (≈ 33.5 µg/mL) in the data set on Staphylococcus aureus [5]; 540 µM (≈ 258 µg/mL) in the data set with Aspergillus flavus; 530 µM (≈ 254 µg/mL) with Micrococcus luteus. Further, the concentration in solution in [4] (solubility at 3 h) was 10200 µg/mL (≈ 21.3 mM).
On to `COc1cc(/C=N/Nc2nccs2)c2c(c1OCc1ccc(Cl)c(Cl)c1)CN1CCc3cc4c(cc3C1C2)OCO4` (centres undefined), for which the MIC with Bacillus subtilis turned out to be 210 µM (≈ 128 µg/mL); in the data set with Escherichia coli [1], 110 µM (≈ 67 µg/mL); with Pichia norvegensis, 210 µM (≈ 128 µg/mL); against Saccharomyces cerevisiae, 840 µM (≈ 512 µg/mL); with Candida parapsilosis, 110 µM (≈ 67 µg/mL); with Cyberlindnera jadinii, 420 µM (≈ 256 µg/mL). For the same molecule, the MIC against Pseudomonas aeruginosa [2] was found to be 110 µM (≈ 67 µg/mL); with Candida albicans [3], 420 µM (≈ 256 µg/mL); in the data set with Staphylococcus aureus [5], 110 µM (≈ 67 µg/mL); in the data set with Aspergillus flavus, 420 µM (≈ 256 µg/mL); in the data set with Micrococcus luteus it was 420 µM (≈ 256 µg/mL). The molecule also returned a solubility at 3 h in data set [4] of 374 to 3190 µg/mL (≈ 0.614 to 5.23 mM).
Take `COc1cc(/C=N/Nc2nccs2)c2c(c1OCc1ccccc1Cl)CN1CCc3cc4c(cc3C1C2)OCO4` (centres undefined): the MIC in the data set with Bacillus subtilis amounted to 220 µM (≈ 127 µg/mL); in the data set on Escherichia coli [1], 450 µM (≈ 259 µg/mL); against Pichia norvegensis, 110 µM (≈ 63.3 µg/mL); against Saccharomyces cerevisiae it was 890 µM (≈ 512 µg/mL); against Candida parapsilosis, 110 µM (≈ 63.3 µg/mL); in the data set on Cyberlindnera jadinii it was 450 µM (≈ 259 µg/mL). The MIC in the data set on Pseudomonas aeruginosa [2] was 450 µM (≈ 259 µg/mL); in the data set with Candida albicans [3], 450 µM (≈ 259 µg/mL); in the data set on Staphylococcus aureus [5] it was 110 µM (≈ 63.3 µg/mL); in the data set on Aspergillus flavus, 890 µM (≈ 512 µg/mL); with Micrococcus luteus it was 890 µM (≈ 512 µg/mL). The solubility at 3 h in [4] is 374 to 3190 µg/mL (≈ 0.65 to 5.55 mM).
For `COc1cc(/C=N/NC(N)=S)c2c(c1OCc1ccccc1Cl)CN1CCc3cc4c(cc3C1C2)OCO4` (centres undefined), the MIC in the data set with Bacillus subtilis was 230 µM (≈ 127 µg/mL); in the data set with Acinetobacter baumannii it was 4 µM (≈ 2.2 µg/mL); with Escherichia coli [1], 230 µM (≈ 127 µg/mL); in the data set on Enterococcus faecalis, 230 µM (≈ 127 µg/mL); with Pichia norvegensis, 230 µM (≈ 127 µg/mL); against Candida tropicalis, 470 µM (≈ 259 µg/mL). For the same molecule, the MIC in the data set with Klebsiella pneumoniae is 230 µM (≈ 127 µg/mL); in the data set with Escherichia coli [6], 230 µM (≈ 127 µg/mL); in the data set on Saccharomyces cerevisiae it was 930 µM (≈ 512 µg/mL); against Candida parapsilosis it was 230 µM (≈ 127 µg/mL); against Candida albicans [7], 230 µM (≈ 127 µg/mL); against Cyberlindnera jadinii it was 230 µM (≈ 127 µg/mL). Moreover, the MIC with Pseudomonas aeruginosa [8] came to 470 µM (≈ 259 µg/mL); in the data set on Pseudomonas aeruginosa [2], 470 µM (≈ 259 µg/mL); against Candida albicans [3], 230 µM (≈ 127 µg/mL); against Aspergillus fumigatus it was 4 µM (≈ 2.2 µg/mL); against Staphylococcus aureus [9], 120 µM (≈ 66.1 µg/mL); in the data set with Staphylococcus aureus [5] it was 120 µM (≈ 66.1 µg/mL). For the same molecule, the MIC turned out to be 470 µM (≈ 259 µg/mL) with Aspergillus flavus and 230 µM (≈ 127 µg/mL) in the data set on Micrococcus luteus.
